Columns and labels:
[1] = Plasma concentration in SC dosed CD-1 mouse treated four times at 6 hrs interval measured after 4 hrs; assay type: ADME, organism-based
How it was run: (§1)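 CD-1 mice dosed SC at 50 mg/kg. Plasma sampled at 0.167 to 24 h, three individual mice per time point, reported as mean and SD in ng/mL.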

Acinetobacter baumannii [2] = test: Antibacterial activity against carbapenem resistant Acinetobacter baumannii isolate PR-345 assessed as inhibition of bacterial growth in presence of 20 ug/ml sulbactam by microdilution method; assay type: functional; details: dose 20 µg/ml
Acinetobacter baumannii [3] = test: Antibacterial activity against carbapenem susceptible Acinetobacter baumannii isolate PR-340 assessed as inhibition of bacterial growth in presence of 20 ug/ml sulbactam by microdilution method
Pseudomonas aeruginosa [4] = test: Antibacterial activity against wild type Pseudomonas aeruginosa isolate PR-636 leucine at 533 residue assessed as inhibition of bacterial growth by microdilution method; assay type: functional
How it was run: (§2)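 Broth microdilution MIC in iron-depleted (Chelex resin-treated) cation-adjusted Mueller-Hinton broth, following the protocol used for siderophore-containing antibiotics. Inoculum was lowered to 6 × 10^4 cfu/mL.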

Pseudomonas aeruginosa [5] = test: Antibacterial activity against Pseudomonas aeruginosa isolate PR-627 leucine at 533 residue assessed as inhibition of bacterial growth by microdilution method; assay type: functional
How it was run: (§3)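 Broth microdilution in Chelex-treated, iron-depleted cation-adjusted Mueller-Hinton broth, following the protocol used for siderophore-containing antibiotics; inoculum lowered to 6 × 10^4 cfu/mL; MIC read as growth inhibition, in μg/mL.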

Pseudomonas aeruginosa [6] = test: Antibacterial activity against wild type Pseudomonas aeruginosa isolate PR-672 assessed as inhibition of bacterial growth by microdilution method; assay type: functional; how it was run: as §2
Acinetobacter baumannii [7] = test: Antibacterial activity against carbapenem susceptible Acinetobacter baumannii isolate PR-452 assessed as inhibition of bacterial growth at 1:1 compound to sulbactam concentration by microdilution method; assay type: functional; how it was run: as §2
Acinetobacter baumannii [8] = test: Antibacterial activity against carbapenem resistant Acinetobacter baumannii isolate PR-401 assessed as inhibition of bacterial growth in presence of 20 ug/ml sulbactam by microdilution method; assay type: functional; details: dose 20 µg/ml
Acinetobacter baumannii [9] = test: Antibacterial activity against carbapenem resistant Acinetobacter baumannii isolate PR-342 assessed as bacterial growth inhibition by microdilution method; assay type: functional; how it was run: as §3
[10] = Antibacterial activity against carbapenem susceptible Acinetobacter nosocomialis isolate PR-362 assessed as bacterial growth inhibition by microdilution method; assay type: functional; how it was run: as §2
Acinetobacter baumannii [11] = test: Antibacterial activity against carbapenem resistant Acinetobacter baumannii isolate PR-482 assessed as inhibition of bacterial growth in presence of 20 ug/ml sulbactam by microdilution method; assay type: functional; details: dose 20 µg/ml; how it was run: as §2
Acinetobacter baumannii [12] = test: Antibacterial activity against carbapenem resistant Acinetobacter baumannii isolate PR-459 assessed as bacterial growth inhibition by microdilution method; assay type: functional; how it was run: as §3
Acinetobacter baumannii [13] = test: Antibacterial activity against carbapenem resistant Acinetobacter baumannii isolate PR-342 assessed as inhibition of bacterial growth at 1:1 compound to sulbactam concentration by microdilution method; assay type: functional
How it was run: (§4)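 Iron-depleted (Chelex-treated) cation-adjusted Mueller-Hinton broth microdilution; inoculum 6 × 10^4 cfu/mL. Test agent and sulbactam mixed 1:1 by mass and serially 2-fold diluted together. MIC in μg/mL.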

Acinetobacter baumannii [14] = test: Antibacterial activity against carbapenem resistant Acinetobacter baumannii isolate PR-399 assessed as inhibition of bacterial growth in presence of 20 ug/ml sulbactam by microdilution method; assay type: functional; details: dose 20 µg/ml
Acinetobacter baumannii [15] = test: Antibacterial activity against carbapenem resistant Acinetobacter baumannii isolate PR-380 assessed as inhibition of bacterial growth at 1:1 compound to sulbactam concentration by microdilution method; assay type: functional; how it was run: as §4
Acinetobacter baumannii [16] = test: Antibacterial activity against carbapenem resistant Acinetobacter baumannii isolate PR-399 assessed as inhibition of bacterial growth at 1:1 compound to sulbactam concentration by microdilution method; assay type: functional; how it was run: as §4
Acinetobacter baumannii [17] = test: Antibacterial activity against carbapenem susceptible Acinetobacter baumannii isolate PR-478 assessed as bacterial growth inhibition by microdilution method; assay type: functional; how it was run: as §2
Acinetobacter baumannii [18] = test: Antibacterial activity against carbapenem susceptible Acinetobacter baumannii isolate PR-452 assessed as bacterial growth inhibition by microdilution method; assay type: functional; how it was run: as §2
Acinetobacter baumannii [19] = test: Antibacterial activity against carbapenem resistant Acinetobacter baumannii isolate PR-314 assessed as inhibition of bacterial growth at 1:1 compound to sulbactam concentration by microdilution method; assay type: functional; how it was run: as §4
[20] = Antibacterial activity against carbapenem susceptible Acinetobacter nosocomialis isolate PR-412 assessed as inhibition of bacterial growth at 1:1 compound to sulbactam concentration by microdilution method; assay type: functional; how it was run: as §2
Hepatocyte = test: Cytotoxicity against human hepatocytes at 100 uM; assay type: cell-based
Acinetobacter baumannii [21] = test: Antibacterial activity against carbapenem resistant Acinetobacter baumannii isolate PR-342 assessed as inhibition of bacterial growth in presence of 20 ug/ml sulbactam by microdilution method; assay type: functional; details: dose 20 µg/ml
Acinetobacter baumannii [22] = test: Antibacterial activity against carbapenem susceptible Acinetobacter baumannii isolate PR-340 assessed as inhibition of bacterial growth at 1:1 compound to sulbactam concentration by microdilution method
Acinetobacter baumannii [23] = test: Antibacterial activity against carbapenem resistant Acinetobacter baumannii isolate PR-319 assessed as inhibition of bacterial growth at 1:1 compound to sulbactam concentration by microdilution method; assay type: functional; how it was run: as §4
[24] = Metabolic stability in human microsomes assessed as half life; assay type: ADME, Microsome
[25] = Plasma protein binding in mouse; details: read-out: PPB (converted)
Acinetobacter baumannii [26] = test: Antibacterial activity against carbapenem susceptible Acinetobacter baumannii isolate PR-434 assessed as bacterial growth inhibition by microdilution method; assay type: functional; how it was run: as §2
Acinetobacter baumannii [27] = test: Antibacterial activity against carbapenem susceptible Acinetobacter baumannii isolate PR-478 assessed as inhibition of bacterial growth at 1:1 compound to sulbactam concentration by microdilution method; assay type: functional
How it was run: (§5)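 Broth microdilution MIC in Chelex-treated, iron-depleted cation-adjusted Mueller-Hinton broth, inoculum 6 × 10^4 cfu/mL. Compound and sulbactam combined 1:1 by mass in a 2-fold dilution series.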

Acinetobacter baumannii [28] = test: Antibacterial activity against carbapenem resistant Acinetobacter baumannii isolate PR-384 assessed as inhibition of bacterial growth in presence of 20 ug/ml sulbactam by microdilution method; assay type: functional; details: dose 20 µg/ml
Acinetobacter baumannii [29] = test: Antibacterial activity against carbapenem resistant Acinetobacter baumannii isolate PR-351 assessed as inhibition of bacterial growth in presence of 20 ug/ml sulbactam by microdilution method; assay type: functional; details: dose 20 µg/ml
Acinetobacter baumannii [30] = test: Antibacterial activity against carbapenem resistant Acinetobacter baumannii isolate PR-319 assessed as bacterial growth inhibition by microdilution method; assay type: functional; how it was run: as §3
[31] = Antibacterial activity against carbapenem susceptible Acinetobacter nosocomialis isolate PR-412 assessed as bacterial growth inhibition by microdilution method; assay type: functional; how it was run: as §2
Acinetobacter baumannii [32] = test: Antibacterial activity against carbapenem resistant Acinetobacter baumannii isolate PR-459 assessed as inhibition of bacterial growth in presence of 20 ug/ml sulbactam by microdilution method; assay type: functional; details: dose 20 µg/ml
Pseudomonas aeruginosa [33] = test: Antibacterial activity against wild type Pseudomonas aeruginosa isolate PR-668 leucine at 533 residue assessed as inhibition of bacterial growth by microdilution method; assay type: functional; how it was run: as §2
Acinetobacter baumannii [34] = test: Antibacterial activity against carbapenem susceptible Acinetobacter baumannii isolate PR-434 assessed as inhibition of bacterial growth at 1:1 compound to sulbactam concentration by microdilution method; assay type: functional; how it was run: as §5
Acinetobacter baumannii [35] = test: Antibacterial activity against carbapenem resistant Acinetobacter baumannii isolate PR-345 assessed as inhibition of bacterial growth at 1:1 compound to sulbactam concentration by microdilution method; assay type: functional; how it was run: as §4
[36] = Plasma concentration in SC dosed CD-1 mouse treated four times at 6 hrs interval measured after 0.167 hrs; assay type: ADME, organism-based; how it was run: as §1

SMILES: CC(C)(O/N=C(\C(=O)N[C@H]1CN2CC(C(=O)NCCN3C(=O)c4cc(O)c(O)cc4C3=O)=C(C(=O)O)N2C1=O)c1nc(N)sc1Cl)C(=O)O
- concentration at 4 h [1]: 1340 ng/mL
- MIC (Acinetobacter baumannii [2]): ≤ 0.25 µg/mL
- MIC (Acinetobacter baumannii [3]): ≤ 0.25 µg/mL
- MIC (Pseudomonas aeruginosa [4]): > 16 µg/mL
- MIC (Pseudomonas aeruginosa [5]): > 16 µg/mL
- MIC (Pseudomonas aeruginosa [6]): ≤ 0.25 µg/mL
- MIC (Acinetobacter baumannii [7]): ≤ 0.25 µg/mL
- MIC (Acinetobacter baumannii [8]): ≤ 0.25 µg/mL
- MIC (Acinetobacter baumannii [9]): 16 µg/mL
- MIC [10]: > 16 µg/mL
- MIC (Acinetobacter baumannii [11]): ≤ 0.25 µg/mL
- MIC (Acinetobacter baumannii [12]): 16 µg/mL
- MIC (Acinetobacter baumannii [13]): > 16 µg/mL
- MIC (Acinetobacter baumannii [14]): ≤ 0.25 µg/mL
- MIC (Acinetobacter baumannii [15]): 16 µg/mL
- MIC (Acinetobacter baumannii [16]): 16 µg/mL
- MIC (Acinetobacter baumannii [17]): 16 µg/mL
- MIC (Acinetobacter baumannii [18]): > 16 µg/mL
- MIC (Acinetobacter baumannii [19]): 4 µg/mL
- MIC [20]: 1 µg/mL
- Activity (Hepatocyte): Non-Toxic
- MIC (Acinetobacter baumannii [21]): > 16 µg/mL
- MIC (Acinetobacter baumannii [22]): 1 µg/mL
- MIC (Acinetobacter baumannii [23]): 4 µg/mL
- t1/2 [24]: > 1 h
- fraction unbound [25]: 0.06
- MIC (Acinetobacter baumannii [26]): > 16 µg/mL
- MIC (Acinetobacter baumannii [27]): 1 µg/mL
- MIC (Acinetobacter baumannii [28]): > 16 µg/mL
- MIC (Acinetobacter baumannii [29]): ≤ 0.25 µg/mL
- MIC (Acinetobacter baumannii [30]): > 16 µg/mL
- MIC [31]: > 16 µg/mL
- MIC (Acinetobacter baumannii [32]): 4 µg/mL
- MIC (Pseudomonas aeruginosa [33]): > 16 µg/mL
- MIC (Acinetobacter baumannii [34]): 2 µg/mL
- MIC (Acinetobacter baumannii [35]): 16 µg/mL
- concentration at 0.167 h [36]: 47400 ng/mL
